G6PDH counter = L. mesenteroides G6PDH inhibitors, counter-screen for G6PDH-coupled screening assays, biochemical, Leuconostoc mesenteroides enzyme | AID 1020, 2008 | inhibition, % at 5 µM | Purified L. mesenteroides G6PDH, diaphorase/resazurin coupled fluorescence, 45 min | 0.12% of 200,000 active
L major viab = Leishmania major promastigote growth inhibition, primary screen; inhibition, % at 10 µM; 9% of 200,000 active; AID 1063, 2008; Leishmania major promastigotes, resazurin fluorescence viability;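 note: promastigotes grown with compound for 44 hours at 28 °C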
PfG6PD inh = PfG6PD enzyme inhibitors, primary screen, biochemical, fluorescence intensity, uHTS; 0.78% of 350,000 active; PfGluPho enzyme, NADPH resazurin-diaphorase fluorescence; inhibition, % at 20 µM; AID 504690, 2011;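 active = inhibition reaching at least a set limit at 20 µM in the primary screen, cut at about 59% in these data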;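 note: 0% = DMSO wells with substrate and 100% = DMSO wells lacking glucose-6-phosphate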
Redox H2O2 prof = compounds producing H2O2 with reducing agent – biochemical, NIH compound library profiling, artefact control for MLSCN library redox annotation, primary screen. activation, % at 10 µM. DTT-dependent redox cycling H2O2, phenol red/HRP absorbance; 100% = 100 µM peroxide control, 0% = buffer. 0.03% of 200,000 active;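 active = activation of at least 50% relative to the plate's high and low controls in the primary single-dose screen; inactive = activation below 50%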;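 note: compound incubated with DTT at 0.8 mM final as the reducing agent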
Diaphorase inh = diaphorase inhibitors and chemical oxidizers, primary screen, counter-screen for diaphorase-coupled primary assays, biochemical, uHTS, resorufin fluorescence; 0.69% of 190,000 active; inhibition, % at 20 µM; diaphorase resazurin-to-resorufin fluorescence, NADH, 16 min; bacterial (C. kluyveri) enzyme, not human; AID 1217, 2008;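 active = primary screen inhibition at 20 µM above a set limit, cut at about 50% in these data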;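 note: plate controls were DMSO with full reaction for no effect and wells lacking NADH for full effect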
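System: Diaphorase enzyme from Clostridium kluyveri | Amount: Enzyme working solution with 0.14 U/mL diaphorase | Benchmarks: No-NADH positive control and DMSO neutral control | Signal: Fluorescence of resorufin formed from resazurin, Ex 544/Em 590 nm | Schedule: 16-min room-temperature incubation before reading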
Diaphorase act = compounds boosting diaphorase resazurin reduction – biochemical, uHTS, resorufin fluorescence, counter-screen for diaphorase-coupled primary assays, primary screen; activation factor at 20 µM; Diaphorase/resazurin coupled assay, 16 min; active compounds read high; 1 = vehicle wells, 0 = NADH-free wells; 0.005% of 190,000 active; AID 1229, 2008;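 active = diaphorase activity raised at least twofold by the compound at 20 µM; inactive = activation factor below 2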
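test system = bacterial diaphorase enzyme (C. kluyveri) | quantity = enzyme 0.07 U/mL final | reagent = NADH substrate 0.114 mM plus resazurin dye 0.1 mM, final | incubation = 16 min enzyme reaction, ambient temperature | buffer or medium = HEPES pH 7.4 buffer with MgCl2 and Tween 20 | signal = fluorescence of resorufin, 544 nm excitation, 590 nm emission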
* marks the source's active call; other numbers are inactive results; x = no result shown. Shown is part of a subset that was picked to be rich in hits. Cut-off read from the data, not from the text of the source, unless noted: active = inhibition above about 50%; inactive = the rest.

SMILES | G6PDH counter | L major viab | PfG6PD inh | Redox H2O2 prof | Diaphorase inh | Diaphorase act
CCC(=O)c1ccc(OCC(O)CN2CCCCC2)cc1 (stereo not given) | 11 | 66* | -4 | 0 | -14 | 1.1
COc1ccc(CC(C)N2CCN(Cc3ccccc3)CC2)c(OC)c1 (stereo not given) | -10 | 95* | 3 | 1 | 9 | 0.9
N#Cc1c(NCCN)nc(-c2ccco2)c2c1CCCC2 | -5 | 100* | 5 | 2 | 5 | 1
Fc1ccc(NC(=S)N2CCn3cccc3C2c2cccnc2)cc1 (stereo not given) | -4 | 91* | 7 | -1 | 4 | 1
COc1ccc(Br)cc1/C=C/C(=O)Nc1ccc2ccccc2c1 | 13 | 5 | 14 | 3 | 25 | 0.8
CCN(CC)CCCNc1nc2cc(OC)c(OC)cc2c2nc(-c3cccnc3)nn12 | 5 | 101* | 8 | 0 | 0 | 1
Cc1ncc(C(O)c2ccccc2)n1Cc1ccccc1 (stereo not given) | x | x | -14 | x | x | x
COc1cc(NS(=O)(=O)c2ccc(C)cc2)c2ncccc2c1 | 12 | 99* | 15 | -2 | 32 | 0.7
CC(C)N1C(=O)/C(=C\c2nc3ccccc3c(=O)[nH]2)c2ccccc21 | -2 | 100* | 47 | 0 | 56* | 0.4
CCOc1ccc(NC(=S)N=Nc2c(O)[nH]c3ccccc23)cc1 | -7 | 98* | 6 | -2 | 14 | 0.9
Cc1ccccc1OCc1nc2ccccc2c(=O)n1/N=C/c1cn[nH]c1-c1ccccc1 | 6 | 100* | -1 | -1 | 20 | 0.8
OCCCCNCc1ccc(OCc2ccccc2)cc1 | -7 | 90* | 12 | 0 | -13 | 1.1
CCCc1c(C)[nH]c2nc3ccccc3n2c1=O | x | x | 2 | x | x | x
Cc1cc(SCC(=O)c2ccc3c(c2)OCO3)nc2ccccc12 | 8 | 17 | 7 | 0 | 9 | 0.9
CCC(Oc1ccccc1)C(=O)Nc1nc2ccccc2[nH]1 (stereo not given) | 1 | 100* | 2 | 0 | 11 | 0.9
COc1ccc(/C=C/C(=O)CCC(=O)O)cc1 | 7 | -1 | -13 | 1 | -12 | 1.1
CCCC(=O)Nc1cc2c3c(c1)C(C)C(=O)N3CCC2 (stereo not given) | x | x | -15 | x | x | x
CCOc1ccc(C(CC(=O)O)NC(=O)C(c2ccccc2)c2ccccc2)cc1OC (stereo not given) | x | x | -5 | x | x | x
O=C(N=C1SC2CS(=O)(=O)CC2N1c1cccc(Cl)c1Cl)C1CC1 (stereo not given) | x | x | 7 | x | x | x
CCCCNC(=O)CCC(=O)Nc1ccc2nc(N3CCCCC3)cc(C)c2c1 | 7 | 7 | -4 | 0 | 15 | 0.8
Cc1cc(C)cc(COn2ccnc2)c1 | 8 | -3 | -17 | 0 | 2 | 1
O=C(CCc1nc2ccccc2c(=O)[nH]1)Nc1cc(Cl)ccc1N1CCCC1 | x | x | -18 | x | x | x
O=C(CN1CCN(Cc2ccccc2)CC1)Nc1ccc([N+](=O)[O-])cc1C(=O)Nc1ccccc1F | -16 | 99* | 4 | 0 | 21 | 0.8
Cc1cc(/C=N/n2cnnc2)c(C)n1-c1ccc(OCc2ccccc2F)cc1 | 15 | 77* | 3 | 1 | 11 | 0.9
OC(COc1ccc(OCC(O)CN2CCCCC2)cc1)CN1CCCCC1 (stereo not given) | x | x | -16 | x | x | x
SMILES | G6PDH counter | L major viab | PfG6PD inh | Redox H2O2 prof | Diaphorase inh | Diaphorase act
CCCCOc1ccc(C(=O)N2CCCCCC2)cc1 | 3 | 1 | -8 | 1 | 22 | 0.8
O=C(CN1CCN(c2cccc(Cl)c2)CC1)NCc1ccccc1 | x | x | -4 | x | x | x
CCCC(=O)NC(c1ccc(OC)cc1)c1ccc2cccnc2c1O (stereo not given) | 16 | 100* | -24 | 0 | 35 | 0.7
Cc1cc(C(=O)CN2CCC(C)CC2)c(C)n1-c1ccc(F)cc1 | -9 | 91* | 4 | 0 | 10 | 0.9
COC(=O)c1ccc(CSc2nc3ccccc3c(=O)n2Cc2ccco2)o1 | -33 | 97* | 3 | 1 | 25 | 0.7
Cc1cc(OCCNCCO)cc(C)c1Cl | 4 | 66* | -20 | 1 | 16 | 0.8
O=C(Nc1nnc(-c2cccs2)o1)c1ccc(S(=O)(=O)N2CCOCC2)cc1 | 2 | 28 | -6 | 0 | 1 | 1
O=C(Nc1ccc2nc3n(c(=O)c2c1)CCCC3)c1cc([N+](=O)[O-])ccc1F | 2 | 100* | 2 | 1 | 10 | 0.9
Cc1nn(-c2ccccc2)c(=S)c2ccccc12 | 3 | 71* | 4 | x | 4 | 1
Cc1cc(C)c2cc(C#N)c(N3CCCC3)nc2c1 | -5 | 1 | 9 | 2 | 11 | 0.9
Cc1cccc(NCc2ccc(O)c3ncccc23)c1C | 50 | 8 | 41 | -1 | 80* | 0.2
CCCC(c1nnnn1Cc1ccc(OC)cc1)N1CCN(c2ccccc2)CC1 (stereo not given) | 5 | 43 | -12 | -3 | 14 | 0.9
O=C1C(=O)N(C/C=C/c2ccccc2)c2ccccc21 | x | x | 3 | x | x | x
COc1cc(CC(C#N)(CO)c2nc3ccccc3[nH]2)ccc1OC(F)F (stereo not given) | 10 | 82* | -1 | 0 | 14 | 0.9
O=C(/C=C/c1ccc(O)cc1)c1ccc(O)cc1O | 16 | 85* | 15 | 0 | 19 | 0.8
CC(C)Cn1c(N)c(C(=O)COC(=O)c2cccn2C)c(=O)n(C)c1=O | x | x | -3 | x | x | x
COc1ccc(-c2oc3ncnc(NCCN4CCOCC4)c3c2-c2ccc(OC)cc2)cc1 | 8 | 49 | 26 | -3 | 19 | 0.8
Cc1ccc2nc(/C(C#N)=C\c3ccc(N4CCOCC4)o3)[nH]c2c1 | 15 | 26 | 25 | 1 | 36 | 0.6
CNC(=S)N1N=C(c2ccc(C)cc2)CC1c1cc(OC)ccc1OC (stereo not given) | 20 | 53* | -3 | 0 | 27 | 0.7
CCOC(=O)C1(Cc2ccccc2)CCN(Cc2cccc(OC)c2O)CC1 | 13 | 68* | 23 | 0 | 26 | 0.7
Cc1cc(Br)cc(C)c1OCCCCN(C)C | 14 | 100* | -3 | 0 | 15 | 0.9

Compound activity from PubChem BioAssay.
